ChEMBL document CHEMBL5058577, “EUbOPEN Chemogenomics Library 2 (Multiplex)” (2022)

Test system: U2OS
Test: Multiplex assay against U2OS
Type: toxicity, cell-based
Details: human
Procedure, shortened: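 Phenotypes for tubulin, mitochondrial mass and membrane permeability are expressed as per cents of healthy-nucleus cells. Cells were stained live at seeding with Hoechst33342, BioTracker Green Microtubule Cytoskeleton Dye, MitoTracker Red and Annexin V Alexa Fluor 680, then imaged after compound addition on a CQ1 microscope at 37°C and 5% CO2. Machine-learning gating in CellPathfinder separated Hoechst high-intensity objects from normal cells, divided normal cells by nuclear state (healthy, pyknosed, fragmented) and divided pyknosed cells into mitotic or apoptotic.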

[1] = 12 h, 1 µM, compound concentration 1 uM, replicate 1
[2] = 12 h, 1 µM, compound concentration 1 uM, replicate 2
[3] = 12 h, 10 µM, compound concentration 10 uM, replicate 1
[4] = 12 h, 10 µM, compound concentration 10 uM, replicate 2
[5] = 24 h, 1 µM, compound concentration 1 uM, replicate 1
[6] = 24 h, 1 µM, compound concentration 1 uM, replicate 2
[7] = 24 h, 10 µM, compound concentration 10 uM, replicate 1
[8] = 24 h, 10 µM, compound concentration 10 uM, replicate 2
[9] = 48 h, 1 µM, compound concentration 1 uM, replicate 1
[10] = 48 h, 1 µM, compound concentration 1 uM, replicate 2
[11] = 48 h, 10 µM, compound concentration 10 uM, replicate 1
[12] = 48 h, 10 µM, compound concentration 10 uM, replicate 2

COc1ccccc1N1CCN(C[C@@H](C(=O)NC(C)(C)C)c2ccccc2)CC1.Cl.Cl
Population Apoptotic (%) [1]: 73%
Population Fragmented Nuclei (%) [1]: 29%
Population Healthy Nuclei (%) [1]: 65%
Population Hoechst High Intensity Objects (%) [1]: 2%
Population Membrane Permeable-Phenotype (%) [1]: 5%
Population Mitochondria Different-Phenotype (%) [1]: 3%
Population Mitotic Cells (%) [1]: 26%
Population Normal (%) [1]: 97%
Population Pyknosed Nuclei (%) [1]: 5%
Population Tubulin-Different-Phenotype (%) [1]: 1%
Total Cell Count [1]: 281
Population Apoptotic (%) [2]: 66%
Population Fragmented Nuclei (%) [2]: 14%
Population Healthy Nuclei (%) [2]: 80%
Population Hoechst High Intensity Objects (%) [2]: 1%
Population Membrane Permeable-Phenotype (%) [2]: 7%
Population Mitochondria Different-Phenotype (%) [2]: 2%
Population Mitotic Cells (%) [2]: 33%
Population Normal (%) [2]: 98%
Population Tubulin-Different-Phenotype (%) [2]: 3%
Total Cell Count [2]: 114
Population Apoptotic (%) [3]: 46%
Population Fragmented Nuclei (%) [3]: 35%
Population Healthy Nuclei (%) [3]: 49%
Population Hoechst High Intensity Objects (%) [3]: 3%
Population Membrane Permeable-Phenotype (%) [3]: 41%
Population Mitochondria Different-Phenotype (%) [3]: 41%
Population Mitotic Cells (%) [3]: 53%
Population Normal (%) [3]: 96%
Population Pyknosed Nuclei (%) [3]: 14%
Population Tubulin-Different-Phenotype (%) [3]: 41%
Total Cell Count [3]: 226
Population Apoptotic (%) [4]: 50%
Population Fragmented Nuclei (%) [4]: 17%
Population Healthy Nuclei (%) [4]: 66%
Population Hoechst High Intensity Objects (%) [4]: 0%
Population Membrane Permeable-Phenotype (%) [4]: 49%
Population Mitochondria Different-Phenotype (%) [4]: 56%
Population Mitotic Cells (%) [4]: 50%
Population Normal (%) [4]: 99%
Population Pyknosed Nuclei (%) [4]: 15%
Population Tubulin-Different-Phenotype (%) [4]: 64%
Total Cell Count [4]: 102
Population Apoptotic (%) [5]: 68%
Population Fragmented Nuclei (%) [5]: 29%
Population Healthy Nuclei (%) [5]: 62%
Population Hoechst High Intensity Objects (%) [5]: 3%
Population Membrane Permeable-Phenotype (%) [5]: 7%
Population Mitochondria Different-Phenotype (%) [5]: 1%
Population Mitotic Cells (%) [5]: 32%
Population Normal (%) [5]: 96%
Population Pyknosed Nuclei (%) [5]: 8%
Population Tubulin-Different-Phenotype (%) [5]: 3%
Total Cell Count [5]: 320
Population Apoptotic (%) [6]: 80%
Population Fragmented Nuclei (%) [6]: 16%
Population Healthy Nuclei (%) [6]: 75%
Population Membrane Permeable-Phenotype (%) [6]: 5%
Population Mitochondria Different-Phenotype (%) [6]: 6%
Population Mitotic Cells (%) [6]: 20%
Population Tubulin-Different-Phenotype (%) [6]: 2%
Total Cell Count [6]: 129
Population Apoptotic (%) [7]: 61%
Population Fragmented Nuclei (%) [7]: 38%
Population Healthy Nuclei (%) [7]: 42%
Population Hoechst High Intensity Objects (%) [7]: 5%
Population Membrane Permeable-Phenotype (%) [7]: 20%
Population Mitochondria Different-Phenotype (%) [7]: 33%
Population Mitotic Cells (%) [7]: 38%
Population Normal (%) [7]: 94%
Population Pyknosed Nuclei (%) [7]: 18%
Population Tubulin-Different-Phenotype (%) [7]: 25%
Total Cell Count [7]: 235
Population Apoptotic (%) [8]: 70%
Population Fragmented Nuclei (%) [8]: 20%
Population Healthy Nuclei (%) [8]: 63%
Population Membrane Permeable-Phenotype (%) [8]: 39%
Population Mitochondria Different-Phenotype (%) [8]: 61%
Population Mitotic Cells (%) [8]: 29%
Population Pyknosed Nuclei (%) [8]: 15%
Population Tubulin-Different-Phenotype (%) [8]: 52%
Total Cell Count [8]: 113
Population Apoptotic (%) [9]: 78%
Population Fragmented Nuclei (%) [9]: 21%
Population Healthy Nuclei (%) [9]: 66%
Population Hoechst High Intensity Objects (%) [9]: 2%
Population Membrane Permeable-Phenotype (%) [9]: 5%
Population Mitochondria Different-Phenotype (%) [9]: 1%
Population Mitotic Cells (%) [9]: 22%
Population Normal (%) [9]: 97%
Population Pyknosed Nuclei (%) [9]: 11%
Population Tubulin-Different-Phenotype (%) [9]: 1%
Total Cell Count [9]: 452
Population Apoptotic (%) [10]: 83%
Population Fragmented Nuclei (%) [10]: 16%
Population Healthy Nuclei (%) [10]: 72%
Population Hoechst High Intensity Objects (%) [10]: 4%
Population Membrane Permeable-Phenotype (%) [10]: 7%
Population Mitochondria Different-Phenotype (%) [10]: 2%
Population Mitotic Cells (%) [10]: 16%
Population Normal (%) [10]: 95%
Population Tubulin-Different-Phenotype (%) [10]: 4%
Total Cell Count [10]: 162
Population Apoptotic (%) [11]: 58%
Population Fragmented Nuclei (%) [11]: 33%
Population Healthy Nuclei (%) [11]: 44%
Population Hoechst High Intensity Objects (%) [11]: 4%
Population Membrane Permeable-Phenotype (%) [11]: 28%
Population Mitochondria Different-Phenotype (%) [11]: 30%
Population Mitotic Cells (%) [11]: 41%
Population Normal (%) [11]: 95%
Population Pyknosed Nuclei (%) [11]: 21%
Population Tubulin-Different-Phenotype (%) [11]: 21%
Total Cell Count [11]: 271
Population Apoptotic (%) [12]: 96%
Population Fragmented Nuclei (%) [12]: 18%
Population Healthy Nuclei (%) [12]: 58%
Population Hoechst High Intensity Objects (%) [12]: 8%
Population Membrane Permeable-Phenotype (%) [12]: 43%
Population Mitochondria Different-Phenotype (%) [12]: 29%
Population Mitotic Cells (%) [12]: 4%
Population Normal (%) [12]: 91%
Population Pyknosed Nuclei (%) [12]: 22%
Population Tubulin-Different-Phenotype (%) [12]: 35%
Total Cell Count [12]: 121
